EWS-Fli inh – blocks EWS/Fli oncoprotein-driven transcription; A673 NR0B1-luciferase reporter, viability-normalised; inhibition, % at 12.6 µM; 350,000 tested, 0.67% active; AID 651661;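 active = mean inhibition of at least 50% after viability correction, with every replicate also passing that limit; inconclusive = mean reaches 50% but only one of two replicates passes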;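 also: firefly luciferase signal divided by Alamar Blue viability fluorescence both relative to DMSO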
FGF22 binding – shifts melting point of recombinant human FGF22; AID 651658; Q9HCT0; 340,000 tested, 1.5% active; recombinant FGF22 thermal shift, SYPRO orange fluorescence; percent of sucrose octasulfate shift, DMSO zero; activity (Tm shift, normalised), % at 9.99 µM;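 active = mean Tm shift, scaled 0 neutral to 100 positive control, at about 1.3% or above, every replicate too, limit read from the data; inconclusive = no clear call, values can overlap the other calls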
Target sequence (Q9HCT0 whole entry, looked up): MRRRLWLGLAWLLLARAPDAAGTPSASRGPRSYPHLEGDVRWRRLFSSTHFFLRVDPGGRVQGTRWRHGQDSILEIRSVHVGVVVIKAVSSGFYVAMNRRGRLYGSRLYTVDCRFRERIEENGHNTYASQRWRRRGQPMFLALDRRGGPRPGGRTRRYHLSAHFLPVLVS
Env fusion inh – HIV envelope-mediated fusion inhibition; HeLa-JRFL Env/CEM21 cell fusion, luciferase; inhibition, % at 12.3 µM; 360,000 tested, 1.1% active; AID 651610;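 active = mean replicate inhibition score of at least 50 and every replicate individually at or above 50; inconclusive = only one of the two criteria met; inactive = mean below 50 and not all replicates reaching 50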;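 also: 0% = plate neutral controls and 100% = maraviroc near 300 nM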
PGC1a acetyl inh – modulators of PGC1a acetylation; U2OS PGC1a acetylation, AlphaScreen anti-acetyl-lysine; with virally co-expressed GCN5 acetyltransferase; inhibition, % at 15.6 µM; 350,000 tested, 0.17% active; AID 651687;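 active = every replicate shows inhibition of at least 40%; inconclusive = mean inhibition at least 40% but some replicate below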;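 also: 0% = neutral control wells and 100% = positive control wells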
PAX8 inh HTS – inhibitors of PAX8 transcriptional activity in RMG-I cells. RMG-I TPO-luciferase reporter, SteadyGlo, 24 h. inhibition, % at 12.6 µM. 360,000 tested, 1.2% active. AID 652154;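 active = mean replicate inhibition at least 60% with every replicate also reaching 60%; inconclusive = only one of the two criteria is met; inactive = mean below 60% and not all replicates reaching 60%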;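 also: luciferase light reporting Pax8 driven TPO promoter activity; plate controls were median of neutral control wells for no effect and mitoxantrone controls for full effect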
FN deposition inh – fibronectin deposition inhibition; AH1F fibroblasts, Alexa488-fibronectin deposition fluorescence, overnight; inhibition, % at 12.6 µM; 350,000 tested, 0.086% active;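 active = mean inhibition across replicates of 30% or more, regardless of how many single replicates reach that level; inconclusive = mean under 30% yet at least half of replicates reach 30%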;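 also: positive control wells lacked labelled fibronectin entirely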
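Assay system: AH1F fibroblasts / Quantity: 10000 cells per well / Medium: DMEM plus 2% serum, read in PBS / Reagent: labelled fibronectin 24 nM / Dosing: single dose, pinned / Times: 1 h cell attachment, overnight exposure to compound and label / Signal: fluorescence, ex 485 nm, em 525 nm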
* hit, by the source's call; ? = inconclusive; / = not tested or not shown; [ ] = dose if it differs, or a comment. Hits are enriched below; roughly 3.1% of the tested compounds scored in any of these assays.

SMILES | EWS-Fli inh | FGF22 binding | Env fusion inh | PGC1a acetyl inh | PAX8 inh HTS | FN deposition inh
COc1ccc(NC(=O)N(C)C[C@H]2OCCCC[C@H](C)Oc3ccc(NC(=O)c4ccccc4)cc3C(=O)N([C@H](C)CO)C[C@H]2C)cc1 | -2 | 0 | -7[16.7 µM] | 2 | / | 10
C[C@@H]1CN([C@H](C)CO)C(=O)Cc2cc(NC(=O)c3ccncc3)ccc2O[C@H]1CN(C)C | -8 | 0 | / | 1 | 2 | /
CN(CC(=O)Nc1ccccc1Oc1ccccc1)Cc1ccccc1F | / | / | 20 | / | 12 | 2
CC(=O)Nc1sc(C)c(C)c1C(=O)OCC(=O)N(CC(C)C)c1c(N)n(Cc2ccccc2)c(=O)[nH]c1=O | 63* | -1 | -5 | -3 | -11 | -5
Cc1ccc(O)c(-c2cc(C(=O)Nc3ccc(S(=O)(=O)N4CC(C)OC(C)C4)cc3)[nH]n2)c1 (stereo unspecified) | / | / | -41 | -20 | 22 | 0
COc1cc(C2c3cc4c(cc3OC(NCc3ccccc3)C2C)OCO4)cc(OC)c1OC (stereo unspecified) | ? | 0 | -17 | / | ? | -24
CC(=O)C1=C(C)N(Cc2ccc(Br)cc2)C(=S)NC1c1cccc(Cl)c1 (stereo unspecified) | 10 | 0 | 70* | / | 24 | 6
Cc1cc(Cl)n2c(nc3ccccc32)c1C#N | 24 | 0 | -56 | / | 55 | -1
N#CC(Cc1cccc(CC(C#N)(c2ccccc2)c2ccccc2)c1)(c1ccccc1)c1ccccc1 | 20 | 0 | 57* | -4 | -14 | 2
CCCC#Cc1ccc([C@@H]2[C@H](CO)N3C(=O)CN(C(=O)c4ccc(F)cc4)C[C@@H]23)cc1 | 7 | / | / | -1 | / | /
O=C(C[n+]1cccc(CNC(=O)c2ccc(OC(F)F)cc2)c1)Nc1ccc(SC(F)F)cc1 | / | / | 5 | 8 | 67* | -11
CN(CC(=O)Nc1ccc(Cl)c(C(F)(F)F)c1)C(=O)C1(c2ccccc2)CC1 | -3 | / | 56* | 3 | 15 | -10
COc1ccc(S(=O)(=O)N(C)C[C@@H]2OCCCC[C@H](C)Oc3ccc(NS(=O)(=O)c4ccc(C)cc4)cc3C(=O)N([C@@H](C)CO)C[C@@H]2C)cc1 | 12 | 0 | 32[16.7 µM] | -8 | 42 | /
CCc1ccc(-c2nc(CSCC(=O)N3CCN(c4ccccn4)CC3)c(C)o2)cc1 | / | / | 86* | / | 25 | -1
CC(C)CC#Cc1cnc2c(c1)C(=O)N([C@H](C)CO)C[C@@H](C)[C@H](CN(C)C(=O)c1cnccn1)O2 | -5 | 0 | -12[16.7 µM] | 1 | / | -4
Cc1ccc(NC(=O)CC(NCC2CCCO2)C(=O)O)cc1C (stereo unspecified) | -2 | 43* | -1 | 22 | 6 | /
NS(=O)(=O)c1ccc(NC(=S)NCc2ccc(Cl)cc2)cc1 | / | / | / | 0 | / | /
C[C@@H]1CN([C@@H](C)CO)C(=O)c2cccc(NC(=O)c3ccncc3)c2O[C@H]1CN(C)CC1CCCCC1 | -9 | 0 | 99*[16.7 µM] | / | 4 | 18
COC(=O)c1ccc(C(=O)OC)c(NC(=O)CSc2nc(-c3ccco3)cc(C(F)(F)F)n2)c1 | / | / | / | -6 | / | /
CCCN(C)C[C@@H]1Oc2cc(C#Cc3ccncc3)ccc2S(=O)(=O)N([C@H](C)CO)C[C@@H]1C | 66* | 0 | -12[16.7 µM] | -1 | / | -19
CCc1ccc(N2CC(C(=O)OCC(=O)Nc3ccccc3C)CC2=O)cc1 (stereo unspecified) | 2 | 0 | -4 | 4 | -7 | 9
Clc1nc(Nc2ccc(N3CCOCC3)cc2)c2ccccc2n1 | -3 | 43* | -4 | / | 6 | -1
Cc1ccc(NCCN(C)C)c2c(=O)c3cc(O)ccc3sc12 | 52* | 0 | -67 | -48 | -13 | 15
COC(=O)C1=C(C)NC(C)=C(C(=O)OC)C1C(=O)OCC(=O)NC1CCCCC1C (stereo unspecified) | -8 | 0 | 68* | 2 | 1 | 5
Cn1c(CCN2CCCC2)nc2cc(NS(=O)(=O)c3ccc(F)cc3)ccc21 | -2 | 0 | 8 | / | 84* | -12
SMILES | EWS-Fli inh | FGF22 binding | Env fusion inh | PGC1a acetyl inh | PAX8 inh HTS | FN deposition inh
Cc1noc(C)c1S(=O)(=O)Nc1ccc2c(c1)C(=O)N([C@H](C)CO)C[C@H](C)[C@H](CN(C)Cc1ccc(C(=O)O)cc1)OCCCC[C@@H](C)O2 | 15 | 1.4* | -76[16.7 µM] | -14 | -12 | 5
CCC(C(=O)OCC(=O)Nc1c(C)n(C)n(-c2ccccc2)c1=O)c1ccccc1 (stereo unspecified) | / | / | -12 | 13 | / | 3
O=C(C[C@@H]1CC[C@H]2[C@@H](COC[C@@H](O)CN2S(=O)(=O)c2cccc(F)c2)O1)Nc1ccc(-c2ccccc2)cc1 | -65 | -3 | / | -4 | 0 | 1
CCn1c(C(=O)N2CCCC(C(=O)NCCCc3ccccc3)C2)cc2sccc21 (stereo unspecified) | / | / | 66* | / | / | -2
C[C@@H]1CN([C@H](C)CO)C(=O)c2cc(NS(=O)(=O)c3cccs3)ccc2O[C@@H](C)CCCCO[C@H]1CN(C)Cc1ccc(C(=O)O)cc1 | 22 | 0 | / | 9 | -36 | /
Cc1cc(C)n(-c2nc(NCCN(C)C)c3c4c(sc3n2)CCCC4)n1 | 19 | 0 | -35 | / | 97* | 29
S=c1[nH]cc(-c2ccccc2)n1-c1cccc(Cl)c1 | 11 | 0 | 70* | / | 6 | -11
CC(CSc1n[nH]c(=S)s1)c1ccccc1 (stereo unspecified) | 2 | 0 | 14 | 8 | 9 | -8
Cc1nc2[nH]c(=O)c3c(n2n1)NC1=C(C(=O)CC(C)(C)C1)C3c1ccccc1 (stereo unspecified) | / | / | 37 | 84* | 12 | -2

Compound activity from PubChem.
